Bioassay records deposited in PubChem by several laboratories.
Sampled rows, rich in hits. Any-hit rate of the full collection: about 2.4%.
SIAE inh: human SIAE inhibitors, primary screen, biochemical, fluorescence polarization, FP-Rh probe, 1536-well HTS | SIAE FP-Rh probe binding | inhibition, % at 9.66 µM | hit rate 0.69% among 370,000 | Sialate O-acetylesterase (Homo sapiens), Q9HAT2;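 active = inhibition above a cutoff: mean of compounds within the control limits plus 3 SD of those, cut at about 17% in these data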;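 note: 0% = plate median of compound wells and 100% = probe without SIAE protein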
mABHD4 FP: ABHD4 inhibitors, primary screen, biochemical, fluorescence polarization, mouse | (Lyso)-N-acylphosphatidylethanolamine lipase (Mus musculus), Q8VD66 | purified mABHD4, FP-Rh probe fluorescence polarization | inhibition, % at 8.92 µM | hit rate 0.54% among 370,000 | AID 720543, 2013;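 active = inhibition exceeding the mean over every tested compound plus 3 SD, cut at about 30% in these data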;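 note: 0% = plate median of compound wells and 100% = S159A mutant with DMSO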
Target sequence (Q8VD66 whole entry, looked up): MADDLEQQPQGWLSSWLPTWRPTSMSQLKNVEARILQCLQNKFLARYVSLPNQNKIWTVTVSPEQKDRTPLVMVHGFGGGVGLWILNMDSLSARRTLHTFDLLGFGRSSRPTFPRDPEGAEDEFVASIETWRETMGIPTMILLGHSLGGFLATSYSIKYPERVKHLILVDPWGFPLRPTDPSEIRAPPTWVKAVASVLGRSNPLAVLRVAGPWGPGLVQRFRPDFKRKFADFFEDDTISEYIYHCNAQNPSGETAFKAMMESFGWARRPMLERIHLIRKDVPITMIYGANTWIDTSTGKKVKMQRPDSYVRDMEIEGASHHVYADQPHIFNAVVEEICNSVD
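Test system: mABHD4 protein | Buffer or medium: HEPES pH 7.0 buffer, 150 mM NaCl, 0.01% Pluronic F-127 | Probe or stimulus: FP-Rh fluorescent activity-based probe, added after compound pre-incubation | Timing: Pre-incubation 45 min, probe exposure 60 min, at 25 °C | Technique: Fluorescence polarization, excitation 525 nm, emission 598 nm, BODIPY TMR filters | Repeats: Single well per compound (singlicate)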
PRMT1 inh: PRMT1 methyltransferase inhibitors, primary screen, biochemical, fluorescence polarization | AID 652257, 2013 | Protein arginine N-methyltransferase 1 (Homo sapiens), Q99873 | inhibition, % at 2.79 µM | hit rate 1.3% among 370,000 | recombinant PRMT1, activity-based probe fluorescence polarization;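 active = inhibition above about 21% made by adding two undisclosed values, limit read from the data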
HTRA1 inh: HTRA1 serine protease inhibitors, primary screen, biochemical, fluorescence polarization, HTS. Q92743. recombinant HTRA1, FP-rhodamine activity-based probe. inhibition, % at 5.96 µM. hit rate 0.5% among 340,000. AID 504803, 2011; in the data active = inhibition above about 36%;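 note: 0% = enzyme with DMSO and 100% = wells lacking enzyme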
GASC-1 inh: inhibitors of GASC-1 histone demethylase, primary screen, biochemical, fluorescence, DELFIA europium | Lysine-specific demethylase 4C (Homo sapiens), Q9H3R0 | GST-JMJD2C(1-420) H3K9me3 demethylation | inhibition, % at 2.35 µM | hit rate 0.069% among 330,000 | AID 2099, 2009;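 active = more than half of a compound's replicate wells show inhibition beyond 50%, single wells judged on their own value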;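 note: signal counts dimethyl H3K9 product captured on neutravidin plate; 0% = median of DMSO wells and 100% = 0.3 times that DMSO median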
* hit, by the source's call; ? = inconclusive; . = no result given.

SMILES	SIAE inh	mABHD4 FP	PRMT1 inh	HTRA1 inh	GASC-1 inh
Cc1nc(S/C(=C\c2ccc(OCc3ccccc3Cl)cc2)C(=O)O)n[nH]1	-2	0	-1	-3	.
CCC[C@H]1[C@@H](N(C)Cc2ccccc2)CC[C@@]23CCCN2C(=O)CCC[C@@H]13	4	5	-5	.	.
COc1cc(-n2c(C)nc3cc(C(=O)N4CCCC4)ccc32)cc(OC)c1OC	-8	-6	2	.	.
Cc1cc(C)nc(SC(C(=O)O)c2ccccc2)n1 (stereo not drawn)	-4	-7	2	4	2
Cc1cc(Cl)ccc1NC(=O)COC(=O)c1cc([N+](=O)[O-])ccc1N1CCOCC1	5	-6	-5	-7	-3
C/C(=N\Nc1ccc(Cl)c(C(=O)O)c1)c1ccc2c(c1)OCO2	10	11	4	4	-2
CCN1CCN(c2cc(N3CCN(C(=O)c4ccco4)CC3)c3c4c(onc24)-c2ccccc2C3=O)CC1	.	.	.	70*	-4
CC(=O)NN1C(=O)/C(=C/c2ccc(Br)o2)SC1=S	5	16	25*	-12	6
O=C(NCCc1ccccc1)OCc1cn(Cc2cccc(F)c2F)nn1	1	0	-2	.	.
COC(=O)C1CN(Cc2cn(CCOC(C)=O)nn2)CCS(=O)(=O)N1Cc1ccc(F)cc1 (stereo not drawn)	-2	5	2	.	.
O=C(O)/C(=C\c1ccc(Cl)c([N+](=O)[O-])c1)c1ccc(S(=O)(=O)N2CCCC2)s1	-14	20	23*	-16	4
CCOC(=O)[C@@]12CCCC3=C1N(CCC3)C(=O)[C@H]2CC(=O)NCC1CCCCC1	-4	0	2	.	.
Cc1csc(=O)n1CCC(=O)OCC(=O)NNC(=O)c1ccc(Cl)cc1	2	5	16	-1	.
CCOC(=O)c1sc2nc(CC(=O)OC)nc(NCc3ccco3)c2c1C	9	15	22*	25	-12
CC1=CCC2C(=O)N(c3cccc(C(=O)N(C)C4CCCCC4)c3)C(=O)C2C1 (stereo not drawn)	15	-3	0	6	6
O=C(O)c1cccc(CN2C(=O)c3ccccc3C2=O)c1	-1	-8	-1	1	-13
OC1(c2cccc(F)c2)CCN(Cc2ccncc2)CC1	-3	-4	1	-4	69*
COC(=O)C(Cc1ccccc1)NC(=O)COc1ccc(C(C)(C)C)cc1 (stereo not drawn)	1	-16	4	-21	61*
NS(=O)(=O)c1ccc(CNS(=O)(=O)c2ccc3ccccc3c2)cc1	-2	-9	1	-3	4
O=C(CCN1CCCCC1)Nn1c(=S)[nH]c2ccccc2c1=O	4	1	24*	-6	0
O=Cc1ccc(/C=C2\c3ccccc3C(=O)N2c2ccccc2)o1	10	41*	18	.	.
O=C(O)c1ccc(CSc2nnc(-c3ccco3)o2)cc1	9	-6	-1	1	0
COC(=O)[C@@]1(Cc2ccc(F)cc2)[C@H]2c3cc(C(=O)N4CCCC4)n(Cc4ccc(C(F)(F)F)nc4)c3C[C@H]2CN1C(=O)c1ccccc1	17*	-8	0	.	8
Cc1[nH][nH]c(=O)c1C(c1c(C)[nH][nH]c1=O)c1cn(Cc2cccc3ccccc23)c2ccccc12	1	9	5	20	68*
COc1ccccc1NS(=O)(=O)c1cc(NC(=O)C2CCCC2)ccc1N1CCOCC1	-2	-8	23*	-2	9
SMILES	SIAE inh	mABHD4 FP	PRMT1 inh	HTRA1 inh	GASC-1 inh
CC(C)N1CC(C(=O)Nc2ccc(Br)c(Cl)c2)CC1=O (stereo not drawn)	-2	-5	0	-7	69*
CCn1c(=O)c(C(=O)NCCc2ccc(Cl)cc2)c(O)c2ccccc21	-14	-3	1	-23	60*
Cc1ccc(-n2c(-c3cc(-c4ccco4)[nH]n3)n[nH]c2=S)c(Br)c1	-5	2	2	-3	-11
N#CCNC1CC(=O)N(c2ccc(F)cc2)C1=O (stereo not drawn)	-4	0	22*	2	-8
Cc1ccc(CNC(=O)c2cn(C3CCCCC3)c(=O)c3c2c2ccccc2n3C)o1	1	-6	-1	-20	-6
O=C1CC(N2CCN(c3ccccc3Cl)CC2)C(=O)N1c1ccccc1 (stereo not drawn)	3	0	24*	-7	5
O=C(CSc1nc2ccccc2c(=O)n1Cc1ccc(C(=O)NC2CC2)cc1)NCc1ccco1	-5	-7	1	0	61*
CCNC(=O)c1ccc2c(c1)S(=O)(=O)c1ccccc1C2=O	-4	6	0	-2	51*
COc1ccccc1NC(=O)c1sc2nc(N3CCOCC3)c3c(c2c1N)CCCC3	-2	4	9	-16	4
O=C(O)CSc1c2ccccc2cc2ccccc12	3	22	31*	-5	-13
CCC[C@H]1[C@@H](OC(=O)N2CCOCC2)CC[C@@]23CCCN2C(=O)CCC[C@@H]13	-1	-4	7	.	.
CCOC(=O)[C@]12CCC=C1N(Cc1ccc(Cl)cc1Cl)C(=O)[C@H](CC(=O)N1CCN(C(=O)c3ccco3)CC1)C2	-5	0	-3	.	.
Nc1cc(-c2ccncc2)c[nH]c1=O	0	5	24*	5	?
NC(=O)c1ccc(NC(=O)CSC(=O)c2ccccc2)cc1	-5	-2	36*	12	1
CCOC(=O)N(CC)OC(=O)Nc1ccc(Cl)cc1	3	-2	6	-4	3
CCOC(=O)c1ccc(NC(=O)NC2CC3CCC(C2)N3Cc2nnnn2Cc2ccco2)cc1 (stereo not drawn)	-9	-3	23*	-15	0
COc1c(C)cc(C(O)c2ncc(-c3ccccc3C(F)(F)F)[nH]2)cc1C (stereo not drawn)	0	3	1	.	.
Cc1ccc(CNC(=O)c2cn(C)c(=O)c3c2c2ccccc2n3C)o1	-4	-3	22*	8	4
CC(C)c1nnc(NC(=O)c2cccc(NC(=O)C(F)(F)F)c2)s1	-6	0	22*	1	-16
